The source made the active and inactive calls. The calls are words filed in the database; no cut-off is given here.

For data set [1], the system named is Glycine max. Put plainly: Inhibition of soybean lipoxygenase at 100 uM after 15 mins.
Data set [2] can be described thus: Inhibition of soybean lipoxygenase after 15 mins. On the set-up: species or system Glycine max.
Data set [3] in a line: Association constant pKa of the compound. Format: physicochemical. In outline:
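Ligand pKa by automated potentiometric titration with spectral scans in 0.1 M KCl at 25 ± 0.1 °C. pH was raised or lowered in 0.1-unit steps with KOH or HCl, and readings were taken once pH drifted by <0.001 over 3 s. A 1 min equilibration was used at each step before analysis of the titration data.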

Data set [4] addresses Tyrosine 3-monooxygenase (Rattus norvegicus) (UniProt P04177). The data set can be described thus: Inhibition of tyrosine hydroxylase in rat striata at 10 uM after 20 mins. A digest of the protocol: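 Rat striatal homogenate (1:9 in 0.32 M sucrose, about 3 mg tissue) in 0.5 M potassium phosphate, pH 6.0, with m-hydroxybenzylhydrazine, 1 mM 6,7-dimethyltetrahydropterine and chelator (1–100 µM). The reaction is started with L-tyrosine (0.4 mM final) for 20 min at 37 °C. L-DOPA is extracted on alumina and quantified by HPLC against α-methyldopa. Triplicate; non-enzymatic background measured using 3-iodotyrosine.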

The nature of data set [5]: Iron chelating activity of the compound. Format: functional. In outline:
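Affinity is given as pM, the negative log of free Fe(III), at total metal 10⁻⁶ M and total ligand 10⁻⁵ M, pH 7.4. Stability constants come from automated potentiometric/spectrophotometric titration in 0.1 M KCl at 25 °C with 5 min equilibration per 0.1 pH step. Data analysed by pHab.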

The test system of data set [6] is Glycine max. Put plainly: Inhibition of soybean lipoxygenase at 10 uM after 15 mins. In outline:
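Soybean lipoxygenase in 0.2 M borate buffer, pH 9, was pre-incubated 15 min with the compound (100 µM solution, 10 µM final in cuvette). The reaction was started with linoleic acid (1 mM). Linoleic hydroperoxide formation was followed at 234 nm for 10 min, and rates were computed using ε = 23600 M⁻¹ cm⁻¹.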

A short description of data set [7]: Lipophilicity, log D of the compound at pH 7.4. In kind it is physicochemical. The following applies: buffer. A digest of the protocol: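 After centrifugal separation, the loss of aqueous-phase absorbance gives the octanol/buffer concentration ratio.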
The subject of a further data set is Cortical neurone. The data set can be described thus: Neuroprotective activity against FeNTA-induced loss of synaptic integrity in rat cortical neurones assessed as damage to cell bodies at 30 uM by phase contrast microscopy. In kind it is functional.

Chain of Tyrosine 3-monooxygenase (Rattus norvegicus) (P04177 whole entry): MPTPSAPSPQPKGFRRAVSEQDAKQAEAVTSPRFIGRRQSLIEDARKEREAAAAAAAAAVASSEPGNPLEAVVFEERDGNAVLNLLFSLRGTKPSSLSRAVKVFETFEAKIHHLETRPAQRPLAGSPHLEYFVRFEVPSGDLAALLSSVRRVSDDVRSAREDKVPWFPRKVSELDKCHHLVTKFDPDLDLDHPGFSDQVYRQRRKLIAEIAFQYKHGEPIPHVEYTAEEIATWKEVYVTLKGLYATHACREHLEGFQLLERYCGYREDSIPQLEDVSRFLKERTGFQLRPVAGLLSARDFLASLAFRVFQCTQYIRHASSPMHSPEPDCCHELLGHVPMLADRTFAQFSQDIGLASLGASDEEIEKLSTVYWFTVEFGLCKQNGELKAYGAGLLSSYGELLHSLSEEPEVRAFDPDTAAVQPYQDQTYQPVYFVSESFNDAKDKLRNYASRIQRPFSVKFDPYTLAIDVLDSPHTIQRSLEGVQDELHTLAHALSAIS

`Cc1c(O)c(=O)ccn1C` [DEFERIPRONE]: the inhibition in the data set on Glycine max [1] was 58%. In addition, the concentration for a half-maximal effect (EC50) in data set [2] came out at 64 µM.
In turn, `C[C@H](NC(=O)c1nccc(O)c1O)C(=O)NCc1ccccc1.Cl` yielded a pKa in data set [3] of 6. The result in data set [4] was inactive. For the same compound, the inhibition with Glycine max [1] turned out to be 54%; in the data set with Glycine max [6], 3.3%. Also, in data set [5], the Activity stood at 18.9. The compound further gave a 50% effective concentration (EC50) in data set [2] of 80 µM. Moreover, in data set [7], the logD is 0.03. Moreover, the result in the data set with Cortical neurone was Active.
In data set [3], `CNC(=O)[C@H](Cc1ccccc1)NC(=O)c1nccc(O)c1O.Cl` displayed a pKa of 6.1. In data set [4], the result was Active. Besides, the inhibition with Glycine max [1] worked out at 71%; with Glycine max [6], 27.6%. This compound also showed an Activity in data set [5] of 21.4. Moreover, a half-maximal effect in data set [2] (EC50) was put at 25 µM. This compound also gave a logD in data set [7] of -0.11.
In data set [3], `CNC(=O)[C@H](C)NC(=O)c1nccc(O)c1O.Cl` displayed a pKa of 6. In addition, the result in data set [4] was inactive. Also, the inhibition with Glycine max [1] stood at 61%; with Glycine max [6], 2.7%. Moreover, the Activity in data set [5] worked out at 19.1. Further, in data set [2], the EC50 was 66 µM. Besides, in data set [7], the pH-dependent lipophilicity (logD) is -1.1.
In turn, `CC(C)CNC(=O)CNC(=O)c1nccc(O)c1O.Cl` returned a pKa in data set [3] of 6.2. The inhibition in the data set on Glycine max [1] came out at 70%; in the data set with Glycine max [6], 9.3%. The compound also had an Activity in data set [5] of 20.6. Besides, in data set [2], the EC50 was 44 µM. The compound also showed a logD in data set [7] of -0.33.
For the compound `CC(C)CNC(=O)[C@H](Cc1ccccc1)NC(=O)c1nccc(O)c1O.Cl`, the pKa in data set [3] was 6. Moreover, the result in data set [4] was Active. For the same compound, the values for the inhibition in the data set on Glycine max [1] and in the data set with Glycine max [6] were 81% and 46.5%, respectively. The Activity in data set [5] was found to be 20.4. In data set [2], this compound yielded a 50% effective concentration (EC50) of 13 µM. The log distribution coefficient (logD) in data set [7] worked out at 0.39.
On to `Cl.O=C(N[C@@H](Cc1ccccc1)C(=O)NCc1ccccc1)c1nccc(O)c1O`, for which the pKa in data set [3] was 6. For the same compound, the outcome in data set [4] was Active. In addition, the inhibition with Glycine max [1] worked out at 60%; with Glycine max [6], 30.2%. This compound gave an Activity in data set [5] of 21.5. In data set [2], the half-maximal effective concentration (EC50) turned out to be 52 µM. In addition, the logD in data set [7] worked out at 0.9.
For the compound `CNC(=O)CNC(=O)c1nccc(O)c1O.Cl`, the pKa in data set [3] came to 6.3. Moreover, the inhibition with Glycine max [1] turned out to be 68%; in the data set with Glycine max [6], 19.3%. In data set [5], this compound returned an Activity of 20.8. The same compound displayed an EC50 in data set [2] of 56 µM. In data set [7], the log distribution coefficient (logD) was -1.42.
On to `Cl.O=C(CNC(=O)c1nccc(O)c1O)NCc1ccccc1`, for which the pKa in data set [3] was determined as 6.2. In addition, the inhibition in the data set on Glycine max [1] was found to be 62%; in the data set with Glycine max [6] it was 8.3%. Further, the Activity in data set [5] is 19.1. In data set [2], this compound showed an EC50 of 54 µM. The compound further came in with a logD in data set [7] of 0.01.
As for `CCc1c(O)c(=O)ccn1CC`, the values for the inhibition in the data set on Glycine max [1] and with Glycine max [6] were 87.4% and 43%, respectively. Moreover, the concentration giving a half-maximal response (EC50) in data set [2] turned out to be 11 µM.
Compound `CC(C)CNC(=O)[C@H](C)NC(=O)c1nccc(O)c1O.Cl` gave a pKa in data set [3] of 6. Also, the inhibition in the data set with Glycine max [1] came to 71%; with Glycine max [6] it was 15.3%. This compound also yielded an Activity in data set [5] of 19.2. The midpoint of the response in data set [2], the EC50, lay at 37 µM. The logD in data set [7] is -0.08.

The term inhibition denotes the change of the read-out against control, counted positive when it falls. The low end stands for little suppression, the high end for strong suppression. What is called EC50 is the concentration needed to bring the measured effect to its halfway point. A word on the pKa: it is the pH at which an ionisable group is half protonated. As a reminder, the logD is lipophilicity at a set pH, counting ionised and neutral species. Low values mean a more hydrophilic compound, high ones a more lipophilic compound.

These data come from ChEMBL document CHEMBL1671785, “Synthesis, physical-chemical characterisation and biological evaluation of novel 2-amido-3-hydroxypyridin-4(1H)-ones: Iron chelators with the potential for treating Alzheimer's disease” (Bioorg Med Chem, 2011).
